Measured values as given in article PMC2903386 (The Journal of Biological Chemistry, 2010).

Tests used:
MMP-2 = MMP-2 (Homo sapiens, UniProt P08253); experiment: Cleavage by purified MMP-2; assay type: in vitro ADME; details: 5 μM Cy5-labeled peptide, 50 nM enzyme, 2 h, Tricine gel, UVP software
In short: (§1)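 Commercial active purified enzymes were each used at 50 nM with 5 μM Cy5-labeled test peptide in the manufacturer's recommended buffer. The figure legend gives 2 h; the methods text gives 4 h. Samples were boiled 1 min in Tricine sample buffer, run on 10–20% Tricine gels and imaged (ex 628 ± 20 nm, em >700 nm). Percent cleaved versus uncleaved was quantitated from gel fluorescence.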

MMP-9 = MMP-9 (Homo sapiens, UniProt P14780); experiment: Cleavage by purified MMP-9; assay type: in vitro ADME; details: 5 μM Cy5-labeled peptide, 50 nM enzyme, 2 h, Tricine gel, UVP software
In short: as §1

legumain [1] = target: legumain (Homo sapiens, UniProt Q99538); experiment: Cleavage by purified legumain; assay type: in vitro ADME; details: purified enzyme; data not shown
MMP-13 [2] = target: MMP-13 (Homo sapiens, UniProt P45452); experiment: Cleavage by purified MMP-13; assay type: in vitro ADME; details: purified enzyme; data not shown
MMP12 = MMP12 (Homo sapiens, UniProt P39900); experiment: Cleavage by purified MMP12; assay type: in vitro ADME; details: purified enzyme; at times only visible upon gel overexposure
PyMT mammary tumors = experiment: Fluorescence imaging contrast in PyMT tumor-bearing mice; assay type: in vivo, mouse; details: live mice, 100 μl of 100 μM Cy5-labeled ACPP, imaged 6 h post injection
In short: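 PyMT transgenic mice bearing spontaneous mammary tumors were anesthetized with ketamine 80 mg/kg plus midazolam 5 mg/kg (1:1) and weighed. They were injected via the tail vein with Cy5 peptide: free peptide 100 μl of 100 μM (10 nmol) or albumin-reactive peptide 100 μl of 30 μM (3 nmol). Maestro imaging (ex 640 ± 24 nm, em >700 nm) was done at 6 h or 48 h, comparing tumor with adjacent normal tissue.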

factor XIIa = factor XIIa (Homo sapiens, UniProt P00748); experiment: Cleavage by purified factor XIIa; assay type: in vitro ADME; details: 5 μM Cy5-labeled peptide, 50 nM enzyme, 2 h, Tricine gel, UVP software
In short: as §1

cathepsin B = cathepsin B (Homo sapiens, UniProt P07858); experiment: Cleavage by purified cathepsin B; assay type: in vitro ADME; details: 5 μM Cy5-labeled peptide, 50 nM enzyme, 2 h, Tricine gel, UVP software
In short: as §1

MMP-14 = experiment: Cleavage by purified MMP-14; assay type: in vitro ADME
In short: as §1

Tumor uptake = assay type: in vivo; details: nude, mouse, tumor (MDA-MB-435 M4A4 xenograft), iv, 10 nmol
In short: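 After imaging, mice were euthanized with isoflurane. 30 mg of each tissue was homogenized in 100 μl Tris pH 7.6 with 1% SDS, heated to 85 °C for 10 min, microwaved 10 s and spun at 20,500 × g for 15 min, then imaged. Tissue-specific spiked standards calibrated fluorescence. SUV = tissue peptide molality ÷ injected dose (mol/kg body weight). Values are means ± S.D.; two-tailed t tests.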

factor Xa = factor Xa (Homo sapiens, UniProt P00742); experiment: Cleavage by purified factor Xa; assay type: in vitro ADME; details: 5 μM Cy5-labeled peptide, 50 nM enzyme, 2 h, Tricine gel, UVP software
In short: as §1

factor VIIa = experiment: Cleavage by purified factor VIIa; assay type: in vitro ADME; details: human
In short: as §1

kallikrein 5 = kallikrein 5 (Homo sapiens, UniProt Q9Y337); experiment: Cleavage by purified kallikrein 5; assay type: in vitro ADME; details: 5 μM Cy5-labeled peptide, 50 nM enzyme, 2 h, Tricine gel, UVP software
In short: as §1

matriptase [3] = target: matriptase (Homo sapiens, UniProt Q9Y5Y6); experiment: Cleavage by purified matriptase; assay type: in vitro ADME; details: purified enzyme; data not shown
factor XIa = factor XIa (Homo sapiens, UniProt P03951); experiment: Cleavage by purified factor XIa; assay type: in vitro ADME; details: 5 μM Cy5-labeled peptide, 50 nM enzyme, 2 h, Tricine gel, UVP software
In short: as §1

cathepsin L = cathepsin L (Homo sapiens, UniProt P07711); experiment: Cleavage by purified cathepsin L; assay type: in vitro ADME; details: 5 μM Cy5-labeled peptide, 50 nM enzyme, 2 h, Tricine gel, UVP software
In short: as §1

[4] = Tumor standardized uptake value; assay type: in vivo; details: PyMT, mouse, iv, 10 nmol
leukocyte elastase = leukocyte elastase (Homo sapiens, UniProt P08246); experiment: Cleavage by leukocyte elastase; assay type: in vitro ADME; details: 5 μM Cy5-labeled peptide, leukocyte elastase (ELA-2 from a different source), gel
In short: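 Commercial active-form purified enzyme at 50 nm was incubated with 5 μm Cy5-labeled peptide in the manufacturer's recommended buffer. Samples were mixed with Tricine sample buffer, boiled 1 min, and resolved on 10–20% Tricine acrylamide gels. Gels were imaged quantitatively at excitation 628 ± 20 nm and emission >700 nm, and the percentage of cleaved versus uncleaved peptide was quantified.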

thrombin = thrombin (Homo sapiens, UniProt P00734); experiment: Cleavage by purified thrombin; assay type: in vitro ADME; details: 5 μM Cy5-labeled peptide, 50 nM enzyme, 2 h, Tricine gel, UVP software
In short: as §1

factor IXa = factor IXa (Homo sapiens, UniProt P00740); experiment: Cleavage by purified factor IXa; assay type: in vitro ADME; details: 5 μM Cy5-labeled peptide, 50 nM enzyme, 2 h, Tricine gel, UVP software
In short: as §1

cathepsin H = experiment: Cleavage by purified cathepsin H; assay type: in vitro ADME; details: human
In short: as §1

[5] = target: tissue plasminogen activator (Homo sapiens, UniProt P00750); experiment: Cleavage by purified tissue plasminogen activator; assay type: in vitro ADME; details: 5 μM Cy5-labeled peptide, 50 nM enzyme, 2 h, Tricine gel, UVP software
In short: as §1

MMP-8 [6] = target: MMP-8 (Homo sapiens, UniProt P22894); experiment: Cleavage by purified MMP-8; assay type: in vitro ADME; details: purified enzyme; data not shown
[7] = target: urokinase plasminogen activator (Homo sapiens, UniProt P00749); experiment: Cleavage by purified urokinase plasminogen activator; assay type: in vitro ADME
In short: as §1

[8] = Cleavage of ACPP by PyMT tumor cystic fluid; assay type: in vitro ADME, mouse; details: 5 μM Cy5-labeled peptide, 2% cystic fluid from PyMT tumors, 2 h, 37 °C, gel
In short: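 Cystic fluid was aspirated with a 28-gauge syringe from surgically exposed fluid-filled mammary tumor nodules of PyMT mice. 5 μM Cy5 peptide in PBS with 1 μM ZnCl2 was digested with cystic fluid (2%) at 37 °C. Aliquots were taken from 20 min to 18 h, with 2 h reported. Protease inhibitors (e.g. Ca-DTPA, TPEN, aprotinin, E-64, leupeptin, pepstatin A) were used at manufacturers' recommended concentrations. Read-out was gel fluorescence.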

pancreatic elastase = pancreatic elastase (Sus scrofa, UniProt P00772); experiment: Cleavage by pancreatic elastase; assay type: in vitro ADME, porcine; details: 5 μM Cy5-labeled peptide, pancreatic elastase (ELA-1), gel
In short: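 5 μM Cy5-labeled test peptide was exposed to pancreatic elastase (ELA-1), with or without 60 μM α1-antitrypsin. Neutrophil/leukocyte elastase (two sources) and tumor extract (2.0 to 0.25%) were tested in parallel. Cleavage was read from fluorescent Tricine gel electrophoresis.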

MMP-13 [9] = experiment: MMP-13
MMP-8 [10] = experiment: MMP-8
hepsin = experiment: hepsin; details: up to 2 h
matriptase [11] = experiment: matriptase
[12] = test system: prostate-specific antigen; experiment: prostate-specific antigen; details: up to 2 h
enterokinase = experiment: enterokinase; details: up to 2 h
legumain [13] = experiment: legumain
[14] = Effect of inhibitors on cleavage of RLQLKL ACPP by PyMT tumor cystic fluid; assay type: biochemical, mouse; details: 5 μM Cy5-labeled RLQLKL ACPP, 2% cystic fluid, 2 h; 5 mM Ca-DTPA, 50 μM TPEN, 18 μM SB3CT, 50 nM GM6001, 0.26 μM prinomastat, 150 nM aprotinin, 100 μM leupeptin, 60 μM α1-antitrypsin; gel
In short: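 Cystic fluid was aspirated by syringe from surgically exposed fluid-filled mammary tumor nodules of PyMT mice. The 5 μm Cy5 peptide was incubated at 37 °C for 2 h in PBS with 1 μm ZnCl2. Inhibitors were used at manufacturer-recommended concentrations, including 10 μm E-64, 1 μm pepstatin A, protease inhibitor mixture III (1:1000) and mixture III plus DTPA. Cleavage was read by Tricine gel electrophoresis and Cy5 fluorescence imaging.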

plasmin = plasmin (Homo sapiens, UniProt P00747); experiment: Effect of inhibitor on plasmin cleavage of RLQLKL ACPP; assay type: biochemical; details: 5 μM Cy5-labeled RLQLKL ACPP, gel
[15] = Effect of inhibitors on cleavage of RLQLKL ACPP by tumor extract; assay type: biochemical, mouse; details: 5 μM Cy5-labeled RLQLKL ACPP, tumor extract 2.0 to 0.25%; 60 μM α1-antitrypsin; gel
In short: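 Fresh tumor tissue was gently homogenized in PBS on ice and spun at 14,000 × g for 1 min; the supernatant served as the extract. The 5 μm Cy5 peptide was digested at 37 °C in PBS containing 1 μm ZnCl2, with or without 60 μm α1-antitrypsin. Aliquots were taken from 20 min to 18 h, with the 2-h point reported. Cleavage was quantified by Tricine gel and fluorescence imaging.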

factor IXa, sequence (P00740 227-461 limits assumed): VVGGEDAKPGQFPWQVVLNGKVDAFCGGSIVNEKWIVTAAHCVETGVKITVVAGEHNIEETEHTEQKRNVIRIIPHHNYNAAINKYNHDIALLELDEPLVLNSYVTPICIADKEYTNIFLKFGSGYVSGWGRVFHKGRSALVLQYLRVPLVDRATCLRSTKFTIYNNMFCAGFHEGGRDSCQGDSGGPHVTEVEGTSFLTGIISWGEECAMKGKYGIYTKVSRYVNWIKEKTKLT
factor IXa, sequence (P00740 47-191 partner limits assumed): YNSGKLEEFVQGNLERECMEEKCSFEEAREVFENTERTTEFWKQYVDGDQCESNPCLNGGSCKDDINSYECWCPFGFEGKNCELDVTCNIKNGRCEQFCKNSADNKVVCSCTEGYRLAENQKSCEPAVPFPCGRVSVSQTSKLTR
pancreatic elastase, sequence (P00772 27-266): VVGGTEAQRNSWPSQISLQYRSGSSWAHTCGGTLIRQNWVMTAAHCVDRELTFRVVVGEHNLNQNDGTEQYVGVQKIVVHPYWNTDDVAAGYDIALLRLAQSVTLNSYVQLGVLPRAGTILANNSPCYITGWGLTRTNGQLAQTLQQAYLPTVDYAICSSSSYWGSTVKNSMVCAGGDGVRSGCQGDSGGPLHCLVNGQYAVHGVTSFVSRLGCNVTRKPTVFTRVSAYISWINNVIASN
cathepsin L, sequence (P07711 114-333): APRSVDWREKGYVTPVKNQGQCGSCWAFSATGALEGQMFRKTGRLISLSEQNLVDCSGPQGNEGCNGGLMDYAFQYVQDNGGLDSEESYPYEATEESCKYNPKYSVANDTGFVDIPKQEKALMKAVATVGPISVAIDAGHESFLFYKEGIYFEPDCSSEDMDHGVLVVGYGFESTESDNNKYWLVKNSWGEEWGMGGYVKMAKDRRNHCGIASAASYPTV
MMP12, sequence (P39900 106-268 limits assumed): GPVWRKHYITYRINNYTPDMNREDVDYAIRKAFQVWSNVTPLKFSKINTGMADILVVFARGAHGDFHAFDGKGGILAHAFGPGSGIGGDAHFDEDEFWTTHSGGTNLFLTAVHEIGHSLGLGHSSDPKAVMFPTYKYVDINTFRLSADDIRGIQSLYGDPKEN
factor XIa, sequence (P03951 388-625 limits assumed): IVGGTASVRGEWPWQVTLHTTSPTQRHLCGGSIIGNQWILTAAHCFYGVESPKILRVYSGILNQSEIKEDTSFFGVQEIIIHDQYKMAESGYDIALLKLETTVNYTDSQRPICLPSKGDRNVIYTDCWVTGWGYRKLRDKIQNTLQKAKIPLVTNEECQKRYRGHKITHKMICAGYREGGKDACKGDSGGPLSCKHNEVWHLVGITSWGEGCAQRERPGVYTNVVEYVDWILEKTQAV
factor XIa, sequence (P03951 19-387 partner limits assumed): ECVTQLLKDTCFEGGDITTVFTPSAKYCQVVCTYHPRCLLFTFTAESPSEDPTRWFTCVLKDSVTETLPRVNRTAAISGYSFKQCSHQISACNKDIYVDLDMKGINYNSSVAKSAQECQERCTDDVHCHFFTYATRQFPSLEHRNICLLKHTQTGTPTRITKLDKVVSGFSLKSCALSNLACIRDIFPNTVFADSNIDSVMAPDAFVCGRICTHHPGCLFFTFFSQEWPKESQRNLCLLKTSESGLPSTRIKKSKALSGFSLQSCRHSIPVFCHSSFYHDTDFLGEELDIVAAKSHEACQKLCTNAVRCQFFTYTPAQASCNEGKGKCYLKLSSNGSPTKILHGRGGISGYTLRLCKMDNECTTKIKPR
MMP-8 (Homo sapiens, UniProt P22894), sequence (P22894 101-467, species assumed): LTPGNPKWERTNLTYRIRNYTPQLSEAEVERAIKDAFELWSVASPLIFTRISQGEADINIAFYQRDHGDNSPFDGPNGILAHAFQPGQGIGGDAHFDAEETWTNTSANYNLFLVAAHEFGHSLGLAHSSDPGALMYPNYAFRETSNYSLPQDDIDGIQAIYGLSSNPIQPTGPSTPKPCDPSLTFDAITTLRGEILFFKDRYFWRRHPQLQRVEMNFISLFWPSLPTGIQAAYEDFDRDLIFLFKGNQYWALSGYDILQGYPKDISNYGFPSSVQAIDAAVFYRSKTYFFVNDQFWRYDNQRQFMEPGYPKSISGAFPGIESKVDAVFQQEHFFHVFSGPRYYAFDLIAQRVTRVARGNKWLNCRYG
kallikrein 5, sequence (Q9Y337 67-293 limits assumed): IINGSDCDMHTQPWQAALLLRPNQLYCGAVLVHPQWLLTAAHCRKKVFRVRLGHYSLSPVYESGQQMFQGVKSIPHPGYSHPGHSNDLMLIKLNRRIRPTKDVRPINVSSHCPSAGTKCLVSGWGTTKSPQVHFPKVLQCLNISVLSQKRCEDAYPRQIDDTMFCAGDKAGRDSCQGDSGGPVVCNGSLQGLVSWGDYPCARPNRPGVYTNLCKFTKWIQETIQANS
factor XIIa, sequence (P00748 373-615 limits assumed): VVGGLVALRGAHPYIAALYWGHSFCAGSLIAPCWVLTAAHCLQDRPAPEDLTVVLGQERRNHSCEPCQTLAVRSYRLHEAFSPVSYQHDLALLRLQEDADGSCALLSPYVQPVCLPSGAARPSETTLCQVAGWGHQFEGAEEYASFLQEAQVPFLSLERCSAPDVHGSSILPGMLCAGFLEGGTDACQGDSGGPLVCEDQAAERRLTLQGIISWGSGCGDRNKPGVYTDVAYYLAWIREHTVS
factor Xa, sequence (P00742 235-488 limits assumed): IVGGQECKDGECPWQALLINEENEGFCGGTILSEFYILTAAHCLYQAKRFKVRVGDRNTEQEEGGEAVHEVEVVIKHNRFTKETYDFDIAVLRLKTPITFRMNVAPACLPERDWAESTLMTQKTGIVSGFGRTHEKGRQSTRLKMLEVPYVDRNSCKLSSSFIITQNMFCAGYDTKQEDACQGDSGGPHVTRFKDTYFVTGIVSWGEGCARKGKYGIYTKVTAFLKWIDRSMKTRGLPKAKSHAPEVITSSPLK
factor Xa, sequence (P00742 41-179 partner limits assumed): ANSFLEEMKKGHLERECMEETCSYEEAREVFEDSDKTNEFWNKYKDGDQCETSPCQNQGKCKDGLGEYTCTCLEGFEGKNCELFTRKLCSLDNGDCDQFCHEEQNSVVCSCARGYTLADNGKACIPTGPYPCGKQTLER
leukocyte elastase, sequence (P08246 30-267): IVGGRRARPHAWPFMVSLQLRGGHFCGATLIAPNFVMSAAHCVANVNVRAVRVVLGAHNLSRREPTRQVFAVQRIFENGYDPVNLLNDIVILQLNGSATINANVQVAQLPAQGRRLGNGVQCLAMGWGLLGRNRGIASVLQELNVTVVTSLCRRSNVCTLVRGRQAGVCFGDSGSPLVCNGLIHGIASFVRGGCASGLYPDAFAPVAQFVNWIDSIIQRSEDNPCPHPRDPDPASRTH
MMP-9, sequence (P14780 107-707 limits assumed): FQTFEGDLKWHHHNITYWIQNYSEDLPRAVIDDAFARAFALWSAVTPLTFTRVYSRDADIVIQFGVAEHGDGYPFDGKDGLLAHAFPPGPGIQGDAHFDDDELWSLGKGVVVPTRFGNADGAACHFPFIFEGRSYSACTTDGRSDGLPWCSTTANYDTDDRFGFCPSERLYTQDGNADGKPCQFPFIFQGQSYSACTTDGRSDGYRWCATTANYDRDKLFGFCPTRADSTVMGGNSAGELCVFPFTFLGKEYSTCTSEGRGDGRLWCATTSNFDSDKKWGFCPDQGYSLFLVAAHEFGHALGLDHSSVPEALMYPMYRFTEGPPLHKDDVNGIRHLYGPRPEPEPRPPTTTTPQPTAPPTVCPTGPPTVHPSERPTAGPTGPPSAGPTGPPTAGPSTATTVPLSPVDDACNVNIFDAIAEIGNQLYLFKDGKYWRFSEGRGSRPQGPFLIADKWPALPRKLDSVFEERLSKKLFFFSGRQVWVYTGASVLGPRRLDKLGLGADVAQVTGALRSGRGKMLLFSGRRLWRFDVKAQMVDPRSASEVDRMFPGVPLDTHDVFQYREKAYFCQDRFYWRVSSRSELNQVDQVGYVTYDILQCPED
MMP-2, sequence (P08253 110-660): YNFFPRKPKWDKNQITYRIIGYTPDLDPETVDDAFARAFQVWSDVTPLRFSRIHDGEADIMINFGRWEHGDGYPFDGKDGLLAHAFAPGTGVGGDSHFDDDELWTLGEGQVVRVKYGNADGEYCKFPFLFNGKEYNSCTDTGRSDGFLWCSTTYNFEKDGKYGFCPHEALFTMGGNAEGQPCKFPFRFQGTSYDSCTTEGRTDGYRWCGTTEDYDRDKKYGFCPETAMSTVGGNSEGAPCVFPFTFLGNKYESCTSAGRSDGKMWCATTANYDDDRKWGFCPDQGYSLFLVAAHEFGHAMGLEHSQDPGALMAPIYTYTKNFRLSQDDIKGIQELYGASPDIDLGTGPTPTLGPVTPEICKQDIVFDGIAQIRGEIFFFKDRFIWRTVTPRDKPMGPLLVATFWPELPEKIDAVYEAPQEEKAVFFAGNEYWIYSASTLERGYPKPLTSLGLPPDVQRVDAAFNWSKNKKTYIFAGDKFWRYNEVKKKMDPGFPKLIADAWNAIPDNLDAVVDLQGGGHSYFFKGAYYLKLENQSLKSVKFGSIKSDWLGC
tissue plasminogen activator, sequence (P00750 36-562): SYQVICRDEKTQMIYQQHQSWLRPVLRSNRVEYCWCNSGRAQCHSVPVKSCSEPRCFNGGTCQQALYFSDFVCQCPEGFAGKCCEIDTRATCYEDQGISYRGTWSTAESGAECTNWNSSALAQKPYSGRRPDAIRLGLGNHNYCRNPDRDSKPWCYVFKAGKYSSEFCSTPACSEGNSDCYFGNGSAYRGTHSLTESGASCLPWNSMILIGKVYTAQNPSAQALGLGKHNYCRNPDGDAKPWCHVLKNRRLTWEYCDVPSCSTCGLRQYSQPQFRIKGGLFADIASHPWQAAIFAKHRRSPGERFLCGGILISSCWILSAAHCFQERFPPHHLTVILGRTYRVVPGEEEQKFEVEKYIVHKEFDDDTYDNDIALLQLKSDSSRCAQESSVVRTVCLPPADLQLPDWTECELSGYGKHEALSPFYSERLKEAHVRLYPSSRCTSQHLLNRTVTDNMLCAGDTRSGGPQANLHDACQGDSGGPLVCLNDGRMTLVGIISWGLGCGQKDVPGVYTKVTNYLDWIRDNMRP

## CC[N+]1=C(C=CC=CC=C2N(CCCCCC(=O)NCCN3C(=O)CC(SC[C@@H](NC(=O)[C@@H](CCCNC(=N)N)NC(=O)[C@@H](CCCNC(=N)N)NC(=O)[C@@H](CCCNC(=N)N)NC(=O)[C@@H](CCCNC(=N)N)NC(=O)[C@@H](CCCNC(=N)N)NC(=O)[C@@H](CCCNC(=N)N)NC(=O)[C@@H](CCCNC(=N)N)NC(=O)[C@@H](CCCNC(=N)N)NC(=O)[C@@H](CCCNC(=N)N)NC(=O)[C@H](CC(C)C)NC(=O)[C@H](CCCCN)NC(=O)[C@H](CC(C)C)NC(=O)[C@H](CCC(N)=O)NC(=O)[C@H](CC(C)C)NC(=O)[C@H](CCCNC(=N)N)NC(=O)CCCCCNC(=O)[C@@H](CCC(=O)O)NC(=O)[C@@H](CCC(=O)O)NC(=O)[C@@H](CCC(=O)O)NC(=O)[C@@H](CCC(=O)O)NC(=O)[C@@H](CCC(=O)O)NC(=O)[C@@H](CCC(=O)O)NC(=O)[C@@H](CCC(=O)O)NC(=O)[C@@H](CCC(=O)O)NC(=O)[C@H](N)CCC(=O)O)C(N)=O)C3=O)c3ccc(S(=O)(=O)O)cc3C2(C)C)C(C)(C)c2cc(S(=O)(=O)[O-])ccc21 (stereo partly shown) [RLQLKL ACPP]
MMP-2
  percentage of cleavage by MMP-2: less than 3%
MMP-9
  percentage of cleavage by MMP-9: less than 3%
Legumain [1]
  cleavage by legumain (in words): no cleavage
MMP-13 [2]
  cleavage by MMP-13 (in words): no cleavage
MMP12
  cleavage by MMP12 (in words): minimal cleavage
PyMT mammary tumors
  skin uptake versus PLGLAG ACPP (in words): significantly less
Factor XIIa
  percentage of cleavage by factor XIIa: less than 3%
Cathepsin B
  percentage of cleavage by cathepsin B: less than 3%
MMP-14
  metabolised at 2 h, 5 μM: < 3%
Tumor uptake
  SUV at 6 h: 0.7 ± 0.27 SUV
Factor Xa
  percentage of cleavage by factor Xa: less than 3%
Factor VIIa
  metabolised at 2 h, 5 μM: < 3%
Kallikrein 5
  percentage of cleavage by kallikrein 5: less than 3%
Matriptase [3]
  cleavage by matriptase (in words): no cleavage
Factor XIa
  percentage of cleavage by factor XIa: less than 3%
Cathepsin L
  percentage of cleavage by cathepsin L: less than 3%
[4]
  SUV at 6 h: 0.39 ± 0.14 SUV
Leukocyte elastase
  cleavage by leukocyte elastase (in words): effectively cleaved
thrombin
  percentage of cleavage by thrombin: less than 3%
Factor IXa
  percentage of cleavage by factor IXa: less than 3%
Cathepsin H
  metabolised at 2 h, 5 μM: < 3%
[5]
  percentage of cleavage by tissue plasminogen activator: less than 3%
MMP-8 [6]
  cleavage by MMP-8 (in words): no cleavage
[7]; 5 μM Cy5-labeled peptide, 50 nM enzyme, 2 h, Tricine gel, UVP software
  percentage of cleavage by urokinase plasminogen activator: less than 3%
[7]; purified enzyme, data not shown
  cleavage by urokinase (in words): no cleavage
[8]
  cleavage by cystic fluid (in words): similarly to tumor tissue extracts
Pancreatic elastase
  cleavage by pancreatic elastase (in words): effectively cleaved

## NH2-e9-(ahx)-RLQLKL-r9-c-(Cy5)-NH2
MMP-13 [9]
  not cleaved: no cleavage
MMP-8 [10]
  not cleaved: no cleavage
hepsin
  not cleaved: less than 3% cleavage
Matriptase [11]
  not cleaved: no cleavage
[12]
  not cleaved: less than 3% cleavage
enterokinase
  not cleaved: less than 3% cleavage
Legumain [13]
  not cleaved: no cleavage

B1: serpin F2/α2-antiplasmin: plasmin-specific inhibitor (protein, UniProt P08697 40-491, looked up)
Alpha-2-antiplasmin: NQEQVSPLTLLKLGNQEPGGQTALKSPPGVCSRDPTPEQTHRLARAMMAFTADLFSLVAQTSTCPNLILSPLSVALALSHLALGAQNHTLQRLQQVLHAGSGPCLPHLLSRLCQDLGPGAFRLAARMYLQKGFPIKEDFLEQSEQLFGAKPVSLTGKQEDDLANINQWVKEATEGKIQEFLSGLPEDTVLLLLNAIHFQGFWRNKFDPSLTQRDSFHLDEQFTVPVEMMQARTYPLRWFLLEQPEIQVAHFPFKNNMSFVVLVPTHFEWNVSQVLANLSWDTLHPPLVWERPTKVRLPKLYLKHQMDLVATLSQLGLQELFQAPDLRGISEQSLVVSGVQHQSTLELSEVGVEAAAATSIAMSRMSLSSFSVNRPFLFFIFEDTTGLPLFVGSVRNPNPSAPRELKEQQDSPGNKDFLQSLKGFPRGDKLFGPDLKLVPPMEEDYPQFGSPK
[14]
  inhibition of cystic fluid cleavage of RLQLKL ACPP (in words): did not inhibit
plasmin
  inhibition of plasmin cleavage of RLQLKL ACPP (in words): did inhibit
[15]
  inhibition of tumor extract cleavage of RLQLKL ACPP (in words): did not inhibit
